Measured values as given in ChEMBL document CHEMBL4229503, “Discovery of novel Syk/PDGFR-α/c-Kit inhibitors as multi-targeting drugs to treat rheumatoid arthritis” (Bioorg Med Chem, 2018).
Converted amounts (≈) assume the structure as drawn.

Key:
[1] = Antiproliferative activity against rheumatoid arthritis patient-derived HFLS after 72 hrs by MTT assay; assay type: functional, Homo sapiens
Outline: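 RA synovial fibroblasts (DMEM, 10% FBS, passage 3) were seeded at 2 × 10^4 cells/well. Compound was given at graded concentrations against an untreated control for 72 h at 37 °C, 5% CO2. MTT was then added for 4 h and absorbance read at 450 nm. IC50 came from non-linear regression of 6-point dose-response curves.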

[2] = biological target: Mast/stem cell growth factor receptor Kit (Homo sapiens, UniProt P10721); test: Inhibition of c-kit (unknown origin) using FAM-labeled peptide as substrate preincubated for 10 mins followed by substrate addition measured after 25 mins
Outline: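 Enzyme was preincubated with compound for 10 min at room temperature, then FAM-labeled peptide with ATP was added for 25 min at 28 °C. After an EDTA stop, the plate was read on a Caliper. IC50 came from non-linear curve fit.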

BMMC [3] = test: Antiproliferative activity against BALB/c mouse BMMC after 48 hrs by MTT assay
[4] = biological target: Platelet-derived growth factor receptor alpha (Homo sapiens, UniProt P16234); test: Inhibition of PDGFRalpha (unknown origin) using FAM-labeled peptide as substrate preincubated for 10 mins followed by substrate addition measured after 25 mins
BMMC [5] = test: Antiinflammatory activity against BALB/c mouse BMMC assessed as reduction in TNFalpha levels incubated for 30 mins measured after 48 hrs by ELISA; assay type: functional, cell-based
Outline: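 BALB/c mouse bone-marrow mast cells were grown in RPMI 1640 with 1% non-essential amino acids and 10% FBS at 37 °C under 5% CO2. Cells were seeded at 2 × 10^4 cells/well in 6-well plates and given compound or vehicle for 30 min. Supernatant TNF-α was read by ELISA after 48 h.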

[6] = Solubility of the compound in water after 24 hrs by HPLC method; assay type: physicochemical
Homo sapiens [7] = species on record: Homo sapiens; test: Antiinflammatory activity against rheumatoid arthritis patient-derived HFLS assessed as reduction in MMP-3 levels incubated for 30 mins measured after 72 hrs by ELISA; assay type: functional
Outline: (§1)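 RA patient synovial fibroblasts were kept in high-glucose DMEM with 10% FBS at 37 °C under 5% CO2 and used after 3 passages. Cells were seeded at 2 × 10^4 cells/well in 6-well plates and given compound or vehicle for 30 min. IL-6 and MMP-3 in the supernatant were read by ELISA after 72 h.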

Homo sapiens [8] = species on record: Homo sapiens; test: Antiinflammatory activity against rheumatoid arthritis patient-derived HFLS assessed as reduction in IL-6 levels incubated for 30 mins measured after 72 hrs by ELISA; assay type: functional; outline: as §1

Chain of Mast/stem cell growth factor receptor Kit (P10721 whole entry): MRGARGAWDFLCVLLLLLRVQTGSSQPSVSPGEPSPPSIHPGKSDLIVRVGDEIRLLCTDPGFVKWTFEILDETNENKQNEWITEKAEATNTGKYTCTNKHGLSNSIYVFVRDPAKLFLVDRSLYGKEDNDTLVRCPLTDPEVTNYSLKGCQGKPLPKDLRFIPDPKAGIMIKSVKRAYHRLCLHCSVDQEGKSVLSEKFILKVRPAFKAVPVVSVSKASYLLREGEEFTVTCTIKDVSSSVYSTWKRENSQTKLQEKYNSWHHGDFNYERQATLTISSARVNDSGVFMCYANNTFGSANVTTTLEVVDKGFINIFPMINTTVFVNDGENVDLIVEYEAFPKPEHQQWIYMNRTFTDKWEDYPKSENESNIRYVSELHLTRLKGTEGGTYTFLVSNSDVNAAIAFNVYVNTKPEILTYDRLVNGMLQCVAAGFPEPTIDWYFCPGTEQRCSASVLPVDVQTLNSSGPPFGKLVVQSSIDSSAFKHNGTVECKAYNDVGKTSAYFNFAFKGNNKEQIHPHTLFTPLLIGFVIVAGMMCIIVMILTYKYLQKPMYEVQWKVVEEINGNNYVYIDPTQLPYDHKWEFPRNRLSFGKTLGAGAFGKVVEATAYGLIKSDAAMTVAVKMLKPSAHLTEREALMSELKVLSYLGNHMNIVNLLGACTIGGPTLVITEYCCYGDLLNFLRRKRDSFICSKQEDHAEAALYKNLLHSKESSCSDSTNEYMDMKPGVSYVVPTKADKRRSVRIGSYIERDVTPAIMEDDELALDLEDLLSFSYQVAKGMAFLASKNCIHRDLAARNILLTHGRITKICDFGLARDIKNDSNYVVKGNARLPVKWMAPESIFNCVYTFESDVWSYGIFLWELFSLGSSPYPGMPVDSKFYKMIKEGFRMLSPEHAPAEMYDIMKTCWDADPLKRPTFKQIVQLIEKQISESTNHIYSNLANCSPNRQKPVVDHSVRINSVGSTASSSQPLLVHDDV
Chain of Platelet-derived growth factor receptor alpha (P16234 whole entry): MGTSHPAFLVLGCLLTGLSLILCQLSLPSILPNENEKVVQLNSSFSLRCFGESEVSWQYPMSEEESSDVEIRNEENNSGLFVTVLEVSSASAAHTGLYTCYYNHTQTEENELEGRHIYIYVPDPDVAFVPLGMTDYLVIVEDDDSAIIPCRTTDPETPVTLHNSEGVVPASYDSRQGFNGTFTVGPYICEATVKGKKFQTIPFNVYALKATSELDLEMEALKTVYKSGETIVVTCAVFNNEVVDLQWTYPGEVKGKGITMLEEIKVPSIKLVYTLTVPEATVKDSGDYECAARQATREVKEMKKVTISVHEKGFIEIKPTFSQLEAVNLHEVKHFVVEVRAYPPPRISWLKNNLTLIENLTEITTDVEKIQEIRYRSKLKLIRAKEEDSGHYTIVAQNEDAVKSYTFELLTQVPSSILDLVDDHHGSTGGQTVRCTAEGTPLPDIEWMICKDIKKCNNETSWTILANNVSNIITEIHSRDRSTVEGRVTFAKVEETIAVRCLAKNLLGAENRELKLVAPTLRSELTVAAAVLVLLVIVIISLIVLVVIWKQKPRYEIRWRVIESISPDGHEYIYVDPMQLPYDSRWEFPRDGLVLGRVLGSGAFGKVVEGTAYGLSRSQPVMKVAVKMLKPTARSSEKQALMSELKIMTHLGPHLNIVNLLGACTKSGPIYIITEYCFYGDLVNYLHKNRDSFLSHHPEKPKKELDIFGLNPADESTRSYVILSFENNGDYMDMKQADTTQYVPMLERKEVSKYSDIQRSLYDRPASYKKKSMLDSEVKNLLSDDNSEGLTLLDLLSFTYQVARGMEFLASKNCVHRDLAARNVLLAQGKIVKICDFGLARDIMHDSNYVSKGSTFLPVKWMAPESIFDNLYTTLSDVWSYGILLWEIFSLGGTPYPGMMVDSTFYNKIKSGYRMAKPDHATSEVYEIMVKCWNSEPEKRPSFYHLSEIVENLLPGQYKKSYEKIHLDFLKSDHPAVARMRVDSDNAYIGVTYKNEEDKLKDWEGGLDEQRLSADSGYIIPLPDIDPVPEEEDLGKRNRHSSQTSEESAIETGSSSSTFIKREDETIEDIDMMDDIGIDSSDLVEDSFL

Row | Compound | IC50 [2] [µM] | IC50 [4] [µM] | IC50 [1] [µM] | also measured
1 | COc1cc(Nc2nc(N3CCC(NC(=O)c4ccc(C(=O)O)cn4)C3)nc3c2COC3)cc(OC)c1OC (centres undefined) | 31.3 |  | 31 | IC50 (BMMC [3]): 21.1 µM
2 | O=C(O)c1ccc(C(=O)NC2CCN(c3nc4c(c(Nc5ccc6c(c5)OCCO6)n3)COC4)C2)nc1 (centres undefined) | 49.2 | > 50 |  | 
3 | COc1ccc(Nc2nc(N3CCC(NC(=O)c4ccc(C(=O)O)cn4)C3)nc3c2COC3)cc1 (centres undefined) | > 50 | > 50 |  | 
4 | COc1ccc(Nc2nc(N3CCC(NC(=O)c4ccc(C(=O)O)cc4)C3)nc3c2CCC3)cc1OC (centres undefined) |  |  |  | solubility at 24 h [6]: 86 µg/mL (≈ 171 µM)
5 | CCCCCNc1nc(N2CCC(NC(=O)c3ccc(C(=O)O)cn3)C2)nc2c1COC2 (centres undefined) | > 50 | > 50 |  | 
6 | Cc1ccc(Nc2nc(N3CCC(NC(=O)c4ccc(C(=O)O)cn4)C3)nc3c2COC3)cc1C (centres undefined) | > 50 | > 50 | 11.2 | 
7 | COc1ccc(Nc2nc(N3CCC(NC(=O)c4ccc(C(=O)O)cn4)C3)nc3c2COC3)cc1OC (centres undefined) | > 50 |  |  | 
8 | COc1cc(Nc2nc(N3CCC(NC(=O)c4ccc(C(=O)O)cn4)C3)nc3c2COC3)cc(OC)c1 (centres undefined) | 18.6 |  | 3.2 | Activity (Homo sapiens [7]): Dose-dependent effect; Activity (Homo sapiens [8]): Dose-dependent effect; solubility at 24 h [6]: 167 µg/mL (≈ 330 µM); Activity (BMMC [5]): Dose-dependent effect; IC50 (BMMC [3]): 2 µM
9 | Cc1ccc(NC(=O)c2ccc(CN3CCN(C)CC3)cc2)cc1Nc1nc(-c2cccnc2)cs1 [MASITINIB] |  |  |  | IC50 (BMMC [3]): 0.1 µM

Second part, led by results:

Row | IC50 [2] [µM] | IC50 [4] [µM] | Compound | IC50 [1] [µM] | also measured
10 | > 50 | > 50 | CCOCCCNc1nc(N2CCC(NC(=O)c3ccc(C(=O)O)cn3)C2)nc2c1COC2 (centres undefined) |  | 
11 | > 50 | > 50 | O=C(O)c1ccc(C(=O)NC2CCN(c3nc4c(c(NC5CCCCC5)n3)COC4)C2)nc1 (centres undefined) | 5.4 | 
12 | 25.8 | > 50 | CCCCCCCNc1nc(N2CCC(NC(=O)c3ccc(C(=O)O)cn3)C2)nc2c1COC2 (centres undefined) | 8.1 | Activity (BMMC [5]): Dose-dependent effect; IC50 (BMMC [3]): 13 µM
13 | > 50 | > 50 | COCCCNc1nc(N2CCC(NC(=O)c3ccc(C(=O)O)cn3)C2)nc2c1COC2 (centres undefined) |  | 
14 | > 50 | > 50 | Cc1ccc(Nc2nc(N3CCC(NC(=O)c4ccc(C(=O)O)cn4)C3)nc3c2COC3)cc1 (centres undefined) |  | 
15 | > 50 | > 50 | CCc1ccc(Nc2nc(N3CCC(NC(=O)c4ccc(C(=O)O)cn4)C3)nc3c2COC3)cc1 (centres undefined) | 9.4 | 
16 | > 50 | > 50 | CCCCCCNc1nc(N2CCC(NC(=O)c3ccc(C(=O)O)cn3)C2)nc2c1COC2 (centres undefined) | 4 | Activity (Homo sapiens [7]): Dose-dependent effect; Activity (Homo sapiens [8]): Dose-dependent effect
